From PubChem
Lipid droplet: modulators of hepatic lipid droplet formation. hit rate 0.4% among 240,000. AML12 mouse hepatocytes, oleate lipid droplets, BODIPY imaging. inhibition, % at 6.5 µM. AID 1656;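 active = lipid droplet intensity inhibited by at least 50%, with more than 500 cells counted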
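System: AML12 hepatocytes (mouse). Probe or stimulus: oleic acid at 100 µM to induce lipid droplet formation. Times: overnight treatment with compound plus oleate. Detection: Image-based BODIPY and DAPI two-channel analysis. Evaluation: percent inhibition of filter-corrected integrated lipid droplet intensity per well.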
Yeast superoxide: lowers age-related superoxide in aged yeast cells. S. cerevisiae aged cells, superoxide DHE fluorescence; hits give low values. superoxide response (% of plate mean), % at 10 µM. hit rate 0.18% among 330,000. AID 2690;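 active = superoxide response under a set limit, about three screen SD below normal, cut at about 65% in these data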;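 also: yeast aged for seven days with compound at 30 °C before DHE staining; 100% = average MFI of all compound-treated wells on the plate with controls excluded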
AHR act: activates the human aryl hydrocarbon receptor; AID 2796; P35869; hit rate 2.5% among 320,000; AHR-responsive luciferase reporter cells, luminescence; activation, % at 5 µM; in the data active = activation above about 47%;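 also: 0% = vehicle wells and 100% = reference agonist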
Target sequence (P35869 whole entry, looked up): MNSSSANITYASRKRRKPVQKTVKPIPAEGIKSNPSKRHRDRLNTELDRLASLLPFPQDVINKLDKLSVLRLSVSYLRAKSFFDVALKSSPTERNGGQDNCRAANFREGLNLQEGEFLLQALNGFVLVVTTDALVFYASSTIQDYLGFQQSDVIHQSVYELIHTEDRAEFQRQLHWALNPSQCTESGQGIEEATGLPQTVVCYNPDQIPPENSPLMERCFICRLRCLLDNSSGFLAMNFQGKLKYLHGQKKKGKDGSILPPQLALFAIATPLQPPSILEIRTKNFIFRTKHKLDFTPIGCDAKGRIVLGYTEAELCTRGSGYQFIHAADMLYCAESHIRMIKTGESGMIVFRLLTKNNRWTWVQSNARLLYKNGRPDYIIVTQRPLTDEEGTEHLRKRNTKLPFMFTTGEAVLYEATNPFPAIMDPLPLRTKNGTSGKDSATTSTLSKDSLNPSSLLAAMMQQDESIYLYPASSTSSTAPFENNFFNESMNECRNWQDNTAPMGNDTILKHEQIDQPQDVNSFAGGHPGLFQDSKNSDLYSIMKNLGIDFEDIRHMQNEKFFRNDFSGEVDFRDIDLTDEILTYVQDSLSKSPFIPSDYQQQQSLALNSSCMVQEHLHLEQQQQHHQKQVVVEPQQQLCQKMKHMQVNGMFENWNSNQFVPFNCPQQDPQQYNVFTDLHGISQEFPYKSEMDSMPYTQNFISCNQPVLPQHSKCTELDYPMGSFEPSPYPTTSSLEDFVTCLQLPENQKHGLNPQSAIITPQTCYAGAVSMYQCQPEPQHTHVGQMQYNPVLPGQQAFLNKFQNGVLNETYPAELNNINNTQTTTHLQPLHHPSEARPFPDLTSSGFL
SR-BI uptake up: SR-BI HDL lipid transfer activation. activation, % at 12.5 µM. AID 504775. hit rate 0.096% among 320,000. CHO ldlA[mSR-BI] cells, DiI-HDL uptake fluorescence, 3 h; 100 = double the neutral-control signal;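 active = mean replicate activation of at least 60% and every replicate at or above 60%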;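 also: 0% = median plate neutral-control signal and 100% = twice that signal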
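Material: SR-BI-overexpressing, LDLR-lacking CHO cells; schedule: compound exposure 3 h, 37 °C; reagent: DiI-labelled HDL at 10 µg/mL final; technique: bottom-read fluorescence, 550/595 nm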
SMARCA2 activ: activators of SMARCA2 function; activation, % at 9.1 µM; hit rate 1% among 370,000; MG213 cells, MMTV-luciferase reporter, dexamethasone, overnight; AID 652017; in the data active = activation above about 7.8%;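 also: 0% = vehicle wells and 100% = reference activator wells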
SR-BI HDL uptake: blocks mouse SR-BI lipid uptake from DiI-HDL | Q61009 | ldlA[mSR-BI] CHO cells, DiI-HDL uptake fluorescence, 3 h | inhibition, % at 12.5 µM | hit rate 0.96% among 320,000 | AID 488896;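 active = mean replicate inhibition of at least 70% and a set share of replicates each scoring 70 or more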;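 also: 0% = median of neutral control wells and 100% = median of positive control wells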
The depositor's hits bear a star; . = no result shown. Shown are actives, neighbours in structure and some others; about 4.3% of the full set was active somewhere.

SMILES	Lipid droplet	Yeast superoxide	AHR act	SR-BI uptake up	SMARCA2 activ	SR-BI HDL uptake
C=CCNc1nc(NCCO)nc(N2CCCC2)n1	-1.2	87.2	65.5*	15.8	-4.5	-15.8
CC1CC[C@@]2(OC1)O[C@H]1CC3[C@@H]4C[C@@H](O)[C@@]5(O)C[C@@H](O)[C@H](O)C[C@]5(C)[C@H]4CC[C@]3(C)[C@H]1[C@@H]2C (some centres not stated)	-3.3	79.5	0.1	68.8*	-1.4	-68.8
COc1ccc(-c2cc(C(=O)Nc3ccc(O)cc3)c3ccccc3n2)cc1OC	4.4	102.8	9.8	-81.2	2.3	81.2*
COc1ccc(NC(=O)c2csc(Cc3ccc(Cl)cc3)n2)cc1	-10.2	110.4	6.8	33.6	-4.3	-33.6
COc1cc(/C=C(/C(=O)c2cccs2)c2nc3ccccc3[nH]2)cc(OC)c1O	4.2	100.0	114.5*	3.7	4.5	-3.7
Cc1c(CC(=O)N2CCN(C(=O)C3COc4ccccc4O3)CC2)c(=O)oc2cc(O)c(Cl)cc12 (configuration not stated)	4.0	92.8	-2.1	5.7	-1.0	-5.7
CCn1c2ccccc2c2cc(NC(=O)CSc3nnc(-c4ccccc4OC)n3N)ccc21	.	117.9	57.0*	-50.0	-2.1	50.0
CCCNC(=S)Nc1cc2oc3ccccc3c2cc1OC	-3.7	103.1	52.6*	-88.9	2.0	88.9*
CCC(c1nc2ccccc2[nH]1)n1c(C)nc2ccccc21 (configuration not stated)	.	.	.	.	2.4	.
COc1ccc(Cc2nc(-c3ccc(Br)o3)no2)cc1OC	.	104.6	47.3*	-13.8	3.7	13.8
COc1ccc(N/C=C/C(=O)c2cc(OC)c(OC)c(OC)c2)cc1	-78.5	103.0	-3.0	-72.1	-2.7	72.1*
CC(C)(C)S(=O)N1C[C@@H]2CC(=O)C(c3ccccc3)=C2[C@H]1CCO (some centres not stated)	.	.	.	.	-4.1	.
Cc1ccc(-n2c(SCC(=O)NN=Cc3c[nH]c4ccccc34)nnc2-c2ccccc2)cc1	.	.	.	.	-7.5	.
COc1ccc(S[C@]2(C(=O)N3CCN(C(C)=O)CC3)CC(=O)N[C@@H]2c2ccc(OC)cc2)cc1	.	.	.	.	-4.1	.
COc1ccc(C(=O)NC(C)c2ccc(-n3ccnc3)cc2)cc1[N+](=O)[O-] (configuration not stated)	0.0	106.8	9.1	12.0	-0.5	-12.0
CCOc1nc(-c2ccc(Cl)cc2)nc2ccccc12	5.2	93.1	61.6*	33.0	-1.7	-33.0
Cc1ccc(S(=O)(=O)N2CCC(C(=O)NNC(=O)c3ccccc3O)CC2)cc1C	.	99.2	9.5	-72.1	1.3	72.1*
O=C(NNC(=O)c1ccccc1OCc1ccccc1)c1ccccc1O	4.7	117.6	.	-113.9	-2.4	113.9*
O=C(O)/C=C\C(=O)Nc1ccccc1C#Cc1ccc(Br)cc1	7.0	112.8	68.6*	1.9	2.1	-1.9
COc1cccc(NC(=O)c2cc(C(=O)Nc3cccc(OC)c3)n(C)n2)c1	-3.3	106.2	-0.6	-78.1	0.1	78.1*
CC(C)CC(=O)Nc1cccc(-c2csc(-c3ccccc3)n2)c1	-3.7	80.0	17.1	-52.7	1.9	52.6
O=S(=O)(c1cccs1)N1CCCc2nc(-c3ccc(F)cc3)ccc21	.	.	.	.	-7.5	.
CCN1/C(=C/c2cc[n+](CCCS(=O)(=O)[O-])c3ccccc23)Sc2ccccc21	0.5	89.2	6.5	10.8	1.4	-10.8
O=C(Cc1ncc(C(F)(F)F)cc1Cl)NCCc1ccccn1	-25.5	103.7	1.0	-4.5	7.9*	4.5
COc1ccc(-c2cc(C(=O)N(C)Cc3ccccc3F)c3ccccc3n2)cc1OC	-2.4	108.5	71.1*	-62.0	-1.4	62.0
COC(=O)Cc1nnn2c1[C@H](C)[C@H](c1ccccc1Br)OC[C@H](C)C2	.	.	.	.	-1.5	.
CSc1cccc(NC(=O)/C=C/c2ccccc2)c1	.	100.9	16.4	-57.5	1.1	72.8*
COC(=O)[C@]12C[C@H](CC(=O)N3CCC(c4ccccc4)CC3)C(=O)N(CCc3ccc(OC)c(OC)c3)C1=C[C@H](COCc1ccccc1)O[C@@H]2C	.	.	.	.	-2.8	.
Cc1cc(C)c(C)c(S(=O)(=O)N2CCC(C(=O)NNC(=O)c3ccccc3O)CC2)c1C	.	94.9	3.3	-118.9	0.7	118.8*
CCc1ccc(-c2ccc(C(=O)O)cc2)nc1	.	93.8	17.6	19.8	7.8*	-19.8
